Assay results reported in ChEMBL document CHEMBL2176868, “7-Alkyl-3-benzylcoumarins: a versatile scaffold for the development of potent and selective cannabinoid receptor agonists and antagonists” (J Med Chem, 2012).

What was measured:
Cannabinoid receptor 2 [1] = biological target: T1, Cannabinoid receptor 2 (Homo sapiens, UniProt P34972); test: Agonist activity at human CB2 receptor expressed in CHO cells assessed as inhibition of forskolin-stimulated cAMP accumulation using [3H]-cAMP at 1 uM after 5 mins by liquid scintillation counter relative to CP55940; format: functional, cell-based
T1 sequence (P34972 whole entry): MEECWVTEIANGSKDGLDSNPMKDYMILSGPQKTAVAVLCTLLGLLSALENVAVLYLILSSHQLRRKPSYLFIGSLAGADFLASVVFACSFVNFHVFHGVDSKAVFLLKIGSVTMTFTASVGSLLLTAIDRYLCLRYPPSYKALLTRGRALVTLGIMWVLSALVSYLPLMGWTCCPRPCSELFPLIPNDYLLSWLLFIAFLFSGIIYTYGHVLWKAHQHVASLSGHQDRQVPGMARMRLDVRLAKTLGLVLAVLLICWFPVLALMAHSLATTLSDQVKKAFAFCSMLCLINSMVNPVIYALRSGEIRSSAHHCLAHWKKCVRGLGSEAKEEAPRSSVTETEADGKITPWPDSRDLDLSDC

Cannabinoid receptor 2 [2] = biological target: T1, Cannabinoid receptor 2; test: Displacement of [3H]CP55,940 from human CB2 receptor expressed in CHO cells after 2 hrs by liquid scintillation counter; format: cell-based
Cannabinoid receptor 1 [3] = biological target: T2, Cannabinoid receptor 1 (Homo sapiens, UniProt P21554); test: biochemical; format: cell-based, CHO
T2 sequence (P21554 whole entry): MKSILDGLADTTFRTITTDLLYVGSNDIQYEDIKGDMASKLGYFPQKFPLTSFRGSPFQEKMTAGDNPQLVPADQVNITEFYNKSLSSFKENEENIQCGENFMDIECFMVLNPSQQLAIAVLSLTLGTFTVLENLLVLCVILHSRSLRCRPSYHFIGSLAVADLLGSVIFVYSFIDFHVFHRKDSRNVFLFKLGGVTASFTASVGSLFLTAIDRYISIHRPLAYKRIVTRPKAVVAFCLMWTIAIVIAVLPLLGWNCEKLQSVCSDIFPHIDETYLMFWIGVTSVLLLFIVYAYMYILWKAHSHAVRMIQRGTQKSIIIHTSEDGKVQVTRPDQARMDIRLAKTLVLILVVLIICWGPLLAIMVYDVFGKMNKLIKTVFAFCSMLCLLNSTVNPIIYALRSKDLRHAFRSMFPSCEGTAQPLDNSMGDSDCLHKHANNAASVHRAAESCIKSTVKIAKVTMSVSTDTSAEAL

Cannabinoid receptor 1 [4] = biological target: T2, Cannabinoid receptor 1; conditions: CHO, at 1 µM
Cannabinoid receptor 1 [5] = biological target: T2, Cannabinoid receptor 1; test: Displacement of [3H]CP55,940 from human CB1 receptor expressed in CHO cells at 10 uM after 2 hrs by liquid scintillation counter; format: cell-based
In short: (§1)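 The screen used CHO cell membranes expressing the human receptor (50 μg protein), [3H]CP55,940 at 0.1 nM final and compound at 10 μM in 50 mM Tris, 3 mM MgCl2, 0.1% BSA, pH 7.4, with 2.5% DMSO final. Incubation was 2 h at room temperature. Nonspecific binding was taken with 10 μM unlabeled CP55,940. Filtration through PEI-soaked GF/C filters was followed by scintillation counting, and the value is % inhibition of binding.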

Cannabinoid receptor 2 [6] = biological target: T1, Cannabinoid receptor 2; test: Displacement of [3H]CP55,940 from human CB2 receptor expressed in CHO cells at 10 uM after 2 hrs by liquid scintillation counter; format: cell-based; in short: as §1
Cannabinoid receptor 2 [7] = biological target: T1, Cannabinoid receptor 2; test: Agonist activity at human CB2 receptor expressed in CHO cells assessed as inhibition of forskolin-stimulated cAMP accumulation using [3H]-cAMP after 5 mins by liquid scintillation counter; format: functional, cell-based
In short: (§2)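 Intact CHO cells stably expressing the receptor (retrovirally transfected, kept in 0.2 mg/mL G418) were seeded 24 h ahead and preincubated 2 h at 37 °C in HBSS. Cells were lysed hot and cAMP was read by competition with [3H]cAMP for bovine adrenal binding protein, filtered and counted. EC50 came from full concentration-response curves, three independent experiments in duplicate.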

Cannabinoid receptor 1 [8] = biological target: T2, Cannabinoid receptor 1; test: Agonist activity at human CB1 receptor expressed in CHO cells assessed as inhibition of forskolin-stimulated cAMP accumulation using [3H]-cAMP after 5 mins by liquid scintillation counter; format: functional, cell-based; in short: as §2
CHO = test: Selectivity ratio of Ki for human CB1 receptor to Ki for human CB2 receptor expressed in CHO cells; format: cell-based

CCCCC1(c2cc(OC)c3cc(Cc4ccccc4OC)c(=O)oc3c2)CCCC1
inhibition (Cannabinoid receptor 2 [1]): 3% | Ki (Cannabinoid receptor 2 [2]): 1.14 µM | Ki (Cannabinoid receptor 1 [3]): 0.598 µM | inhibition (Cannabinoid receptor 1 [4]): 110%

COc1cccc(Cc2cc3c(OC)cc(Br)cc3oc2=O)c1
inhibition (Cannabinoid receptor 2 [1]): 0% | inhibition (Cannabinoid receptor 1 [5]): 38% | Ki (Cannabinoid receptor 2 [2]): 2.45 µM | Ki (Cannabinoid receptor 1 [3]): > 10 µM | inhibition (Cannabinoid receptor 1 [4]): 0%

Cc1ccc(C(C)C)c2cc(Cc3ccccc3O)c(=O)oc12
inhibition (Cannabinoid receptor 2 [6]): 24% | inhibition (Cannabinoid receptor 1 [5]): 31% | Ki (Cannabinoid receptor 2 [2]): > 10 µM | Ki (Cannabinoid receptor 1 [3]): > 10 µM

Cc1ccc(Cc2cc3c(O)cc(C)cc3oc2=O)cc1
inhibition (Cannabinoid receptor 2 [6]): 23% | inhibition (Cannabinoid receptor 1 [5]): 30% | Ki (Cannabinoid receptor 2 [2]): > 10 µM | Ki (Cannabinoid receptor 1 [3]): > 10 µM

CCCCCc1cc(OC)c2cc(Cc3cccc(Cl)c3)c(=O)oc2c1
inhibition (Cannabinoid receptor 2 [1]): 40% | Ki (Cannabinoid receptor 2 [2]): 0.35 µM | Ki (Cannabinoid receptor 1 [3]): 0.637 µM | inhibition (Cannabinoid receptor 1 [4]): 0%

CCCCC1(c2cc(O)c3cc(Cc4ccccc4O)c(=O)oc3c2)CCCC1
inhibition (Cannabinoid receptor 2 [1]): 106% | Ki (Cannabinoid receptor 2 [2]): 0.068 µM | Ki (Cannabinoid receptor 1 [3]): 1.58 µM | EC50 (Cannabinoid receptor 2 [7]): 0.048 µM | inhibition (Cannabinoid receptor 1 [4]): 18%

CCCCCc1cc(OC)c2cc(Cc3ccccc3C)c(=O)oc2c1
inhibition (Cannabinoid receptor 2 [1]): 58% | Ki (Cannabinoid receptor 2 [2]): 0.405 µM | Ki (Cannabinoid receptor 1 [3]): 0.022 µM | EC50 (Cannabinoid receptor 2 [7]): 0.213 µM | inhibition (Cannabinoid receptor 1 [4]): 0%

COc1cccc(Cc2cc3c(OC)cc(CBr)cc3oc2=O)c1
inhibition (Cannabinoid receptor 2 [1]): 0% | Ki (Cannabinoid receptor 2 [2]): 13.3 µM | Ki (Cannabinoid receptor 1 [3]): 4.74 µM | inhibition (Cannabinoid receptor 1 [4]): 23%

CCCCCc1cc(O)c2cc(Cc3ccccc3C)c(=O)oc2c1
inhibition (Cannabinoid receptor 2 [1]): 12% | Ki (Cannabinoid receptor 2 [2]): 3.57 µM | Ki (Cannabinoid receptor 1 [3]): 1.64 µM | inhibition (Cannabinoid receptor 1 [4]): 9%

CCCCCc1cc(O)c2cc(Cc3ccccc3O)c(=O)oc2c1
inhibition (Cannabinoid receptor 2 [1]): 0% | Ki (Cannabinoid receptor 2 [2]): 4.8 µM | Ki (Cannabinoid receptor 1 [3]): 9.82 µM | inhibition (Cannabinoid receptor 1 [4]): 109%

CCCCCc1cc(OC)c2cc(Cc3cccc(C)c3)c(=O)oc2c1
inhibition (Cannabinoid receptor 2 [1]): 50% | Ki (Cannabinoid receptor 2 [2]): 0.392 µM | Ki (Cannabinoid receptor 1 [3]): 0.713 µM | inhibition (Cannabinoid receptor 1 [4]): 0%

Cc1cc(O)c2cc(Cc3ccccc3C)c(=O)oc2c1
inhibition (Cannabinoid receptor 2 [6]): 38% | inhibition (Cannabinoid receptor 1 [5]): 34% | Ki (Cannabinoid receptor 2 [2]): > 10 µM | Ki (Cannabinoid receptor 1 [3]): > 10 µM

CCCCCc1cc(OC)c2cc(Cc3ccccc3OC)c(=O)oc2c1
inhibition (Cannabinoid receptor 2 [1]): 106% | Ki (Cannabinoid receptor 2 [2]): 0.049 µM | Ki (Cannabinoid receptor 1 [3]): 0.032 µM | EC50 (Cannabinoid receptor 2 [7]): 0.014 µM | EC50 (Cannabinoid receptor 1 [8]): 0.056 µM | inhibition (Cannabinoid receptor 1 [4]): 93%

CCCCCCC(C)(C)c1cc(O)c2cc(Cc3ccccc3)c(=O)oc2c1
inhibition (Cannabinoid receptor 2 [1]): 32% | Ki (Cannabinoid receptor 2 [2]): 0.465 µM | Ki (Cannabinoid receptor 1 [3]): 2.63 µM | inhibition (Cannabinoid receptor 1 [4]): 84%

CCCCCCC(C)(C)c1cc(OC)c2cc(Cc3ccccc3OC)c(=O)oc2c1
inhibition (Cannabinoid receptor 2 [1]): 30% | Ki (Cannabinoid receptor 2 [2]): 3.01 µM | Ki (Cannabinoid receptor 1 [3]): 1.02 µM | inhibition (Cannabinoid receptor 1 [4]): 0%

CCCCCc1cc(O)c2cc(Cc3ccccc3Cl)c(=O)oc2c1
inhibition (Cannabinoid receptor 2 [1]): 2% | Ki (Cannabinoid receptor 2 [2]): 1.94 µM | Ki (Cannabinoid receptor 1 [3]): 19.1 µM | inhibition (Cannabinoid receptor 1 [4]): 60%

CCCCCc1cc(O)c2cc(Cc3cccc(C)c3)c(=O)oc2c1
inhibition (Cannabinoid receptor 2 [1]): 10% | Ki (Cannabinoid receptor 2 [2]): 1.76 µM | Ki (Cannabinoid receptor 1 [3]): 2.17 µM | inhibition (Cannabinoid receptor 1 [4]): 42%

CCCCCc1cc(OC)c2cc(Cc3ccccc3Cl)c(=O)oc2c1
inhibition (Cannabinoid receptor 2 [1]): 47% | Ki (Cannabinoid receptor 2 [2]): 0.185 µM | Ki (Cannabinoid receptor 1 [3]): 0.033 µM | inhibition (Cannabinoid receptor 1 [4]): 6%

CCCCCCC(C)(C)c1cc(OC)c2cc(Cc3ccccc3)c(=O)oc2c1
inhibition (Cannabinoid receptor 2 [1]): 0% | Ki (Cannabinoid receptor 2 [2]): 4.12 µM | Ki (Cannabinoid receptor 1 [3]): 1.43 µM | inhibition (Cannabinoid receptor 1 [4]): 27%

CCCCCc1cc(OC)c2cc(Cc3ccccc3)c(=O)oc2c1
Ratio Ki (CHO): 7 | inhibition (Cannabinoid receptor 2 [1]): 47% | Ki (Cannabinoid receptor 2 [2]): 0.267 µM | Ki (Cannabinoid receptor 1 [3]): 1.92 µM | inhibition (Cannabinoid receptor 1 [4]): 58%

CCCCCc1cc(OC)c2cc(Cc3cccc(OC)c3)c(=O)oc2c1
inhibition (Cannabinoid receptor 2 [1]): 93% | Ki (Cannabinoid receptor 2 [2]): 0.143 µM | Ki (Cannabinoid receptor 1 [3]): 0.045 µM | EC50 (Cannabinoid receptor 2 [7]): 0.092 µM | EC50 (Cannabinoid receptor 1 [8]): 0.43 µM | inhibition (Cannabinoid receptor 1 [4]): 58%

CCCCCCC(C)(C)c1cc(O)c2cc(Cc3ccccc3O)c(=O)oc2c1
inhibition (Cannabinoid receptor 2 [1]): 76% | Ki (Cannabinoid receptor 2 [2]): 0.21 µM | Ki (Cannabinoid receptor 1 [3]): 0.244 µM | EC50 (Cannabinoid receptor 2 [7]): 0.054 µM | inhibition (Cannabinoid receptor 1 [4]): 0%

CCCCC1(c2cc(OC)c3cc(Cc4ccccc4OC)c(=O)oc3c2)CCCCC1
inhibition (Cannabinoid receptor 2 [6]): 45% | inhibition (Cannabinoid receptor 1 [5]): 42% | Ki (Cannabinoid receptor 2 [2]): ≤ 10 µM | Ki (Cannabinoid receptor 1 [3]): ≤ 10 µM

CCCCCc1cc(O)c2cc(Cc3cccc(O)c3)c(=O)oc2c1
inhibition (Cannabinoid receptor 2 [1]): 0% | Ki (Cannabinoid receptor 2 [2]): 5.15 µM | Ki (Cannabinoid receptor 1 [3]): 16.2 µM | inhibition (Cannabinoid receptor 1 [4]): 0%

CCCCCCCC(C)(C)c1cc(O)c2cc(Cc3ccccc3O)c(=O)oc2c1
inhibition (Cannabinoid receptor 2 [1]): 52% | Ki (Cannabinoid receptor 2 [2]): 0.292 µM | Ki (Cannabinoid receptor 1 [3]): 1.17 µM | inhibition (Cannabinoid receptor 1 [4]): 0%

COc1cccc(Cc2cc3c(OC)cccc3oc2=O)c1
inhibition (Cannabinoid receptor 2 [6]): 27% | Ki (Cannabinoid receptor 2 [2]): > 10 µM | Ki (Cannabinoid receptor 1 [3]): 21.1 µM | inhibition (Cannabinoid receptor 1 [4]): 0%

CCCCCc1cc(O)c2cc(Cc3ccccc3)c(=O)oc2c1
inhibition (Cannabinoid receptor 2 [1]): 0% | Ki (Cannabinoid receptor 2 [2]): 1.68 µM | Ki (Cannabinoid receptor 1 [3]): 1.27 µM | inhibition (Cannabinoid receptor 1 [4]): 0%

COc1cccc(Cc2cc3c(OC)cc(CO)cc3oc2=O)c1
inhibition (Cannabinoid receptor 2 [6]): 16% | inhibition (Cannabinoid receptor 1 [5]): 8% | Ki (Cannabinoid receptor 2 [2]): > 10 µM | Ki (Cannabinoid receptor 1 [3]): > 10 µM

CCCCCCCC(C)(C)c1cc(OC)c2cc(Cc3ccccc3OC)c(=O)oc2c1
inhibition (Cannabinoid receptor 2 [6]): 47% | inhibition (Cannabinoid receptor 1 [5]): 51% | Ki (Cannabinoid receptor 2 [2]): 10 µM | Ki (Cannabinoid receptor 1 [3]): 10 µM

COc1cccc(Cc2cc3c(OC)cc(CO[Si](c4ccccc4)(c4ccccc4)C(C)(C)C)cc3oc2=O)c1
inhibition (Cannabinoid receptor 2 [6]): 4% | inhibition (Cannabinoid receptor 1 [5]): 12% | Ki (Cannabinoid receptor 2 [2]): > 10 µM | Ki (Cannabinoid receptor 1 [3]): > 10 µM

CCCCC1(c2cc(O)c3cc(Cc4ccccc4O)c(=O)oc3c2)CCCCC1
Ratio Ki (CHO): 100 | inhibition (Cannabinoid receptor 2 [1]): 76% | Ki (Cannabinoid receptor 2 [2]): 0.049 µM | Ki (Cannabinoid receptor 1 [3]): 4.89 µM | EC50 (Cannabinoid receptor 2 [7]): 0.179 µM | inhibition (Cannabinoid receptor 1 [4]): 0%

CCCCCc1cc(O)c2cc(Cc3cccc(Cl)c3)c(=O)oc2c1
inhibition (Cannabinoid receptor 2 [1]): 0% | Ki (Cannabinoid receptor 2 [2]): 2.2 µM | Ki (Cannabinoid receptor 1 [3]): 6.39 µM | inhibition (Cannabinoid receptor 1 [4]): 70%
